In brackets after ≈: the same amount, converted by molar mass.
Key:
Escherichia coli [1] = assay: Antibacterial activity against Escherichia coli KC-14 assessed as growth inhibition at 128 to 0.002 mg/L incubated for 18 hrs at 37 degC by agar dilution method; assay type: functional; details: KC-14, 18 h
Summary of the method: (§1)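 Agar dilution on Mueller Hinton agar per Japanese Society of Chemotherapy standard method; about 10⁴ cfu inoculated onto plates holding two-fold dilution series; incubation 37°C, 18 h; MIC read as growth endpoint.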

Escherichia coli [2] = assay: Antibacterial activity against Escherichia coli NIHJ assessed as growth inhibition at 128 to 0.002 mg/L incubated for 18 hrs at 37 degC by agar dilution method; assay type: functional; summary of the method: as §1
Escherichia coli [3] = assay: Antibacterial activity against Escherichia coli 177 assessed as growth inhibition at 128 to 0.002 mg/L incubated for 18 hrs at 37 degC by agar dilution method; assay type: functional; details: Escherichia coli, 177, 18 h; summary of the method: as §1
Serratia marcescens [4] = assay: Antibacterial activity against Serratia marcescens IFO3736 assessed as growth inhibition at 128 to 0.002 mg/L incubated for 18 hrs at 37 degC by agar dilution method; assay type: functional; details: IFO3736, 18 h; summary of the method: as §1
Proteus vulgaris = assay: Antibacterial activity against Proteus vulgaris IFO3167 assessed as growth inhibition at 128 to 0.002 mg/L incubated for 18 hrs at 37 degC by agar dilution method; assay type: functional; details: IFO3167, 18 h; summary of the method: as §1
Pseudomonas aeruginosa [5] = assay: Antibacterial activity against Pseudomonas aeruginosa IFO3445 assessed as growth inhibition at 128 to 0.002 mg/L incubated for 18 hrs at 37 degC by agar dilution method; assay type: functional; details: IFO3445, 18 h; summary of the method: as §1
Klebsiella pneumoniae [6] = assay: Antibacterial activity against Klebsiella pneumoniae KC-1 assessed as growth inhibition at 128 to 0.002 mg/L incubated for 18 hrs at 37 degC by agar dilution method; assay type: functional; details: KC-1, 18 h; summary of the method: as §1
[7] = Drug excretion in Sprague-Dawley rat at 10 mg/kg, po after 24 hrs by HPLC; assay type: ADME, organism-based; details: in vivo, read-out: Drug excretion
Summary of the method: (§2)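 Six-week male Sprague-Dawley rats, fasted overnight; oral dose suspended in 0.5% methylcellulose, iv dose dissolved in 0.04 N NaOH. Urine from intact rats in metabolic cages, bile from bile duct-cannulated rats, 0–24 h. Bile alkaline-hydrolysed (1 N NaOH, 37°C, 1 h) to convert glucuronides; HPLC with UV 290 nm and internal standard; % of dose; mean ± S.D., three rats.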

Salmonella typhimurium = assay: Antibacterial activity against Salmonella typhimurium IFO13245 assessed as growth inhibition at 128 to 0.002 mg/L incubated for 18 hrs at 37 degC by agar dilution method; assay type: functional, Salmonella enterica subsp. enterica serovar Typhimurium; details: Salmonella enterica, IFO13245, 18 h; summary of the method: as §1
DNA gyrase = DNA gyrase (Escherichia coli, UniProt P0AES4+P0AES6); assay: Inhibition of Escherichia coli DNA gyrase preincubated for 5 mins at 37 degC before addition of relaxed pBR322 as substrate by supercoiling assay; assay type: protein-complex assay
Morganella morganii = assay: Antibacterial activity against Morganella morganii W1026 assessed as growth inhibition at 128 to 0.002 mg/L incubated for 18 hrs at 37 degC by agar dilution method; assay type: functional; details: W1026, 18 h; summary of the method: as §1
Pseudomonas aeruginosa [8] = assay: Antibacterial activity against Pseudomonas aeruginosa 15846 assessed as growth inhibition at 128 to 0.002 mg/L incubated for 18 hrs at 37 degC by agar dilution method; assay type: functional; details: Pseudomonas aeruginosa, 15846, 18 h; summary of the method: as §1
[9] = Drug excretion in Sprague-Dawley rat bile assessed as unmetabolized form at 10 mg/kg, po after 24 hrs by HPLC; assay type: ADME, organism-based; details: read-out: Drug excretion; summary of the method: as §2
[10] = Drug excretion in Sprague-Dawley rat assessed as unmetabolized form at 5 mg/kg, iv after 24 hrs by HPLC; assay type: ADME, organism-based; details: in vivo, read-out: Drug excretion; summary of the method: as §2
Pseudomonas aeruginosa [11] = assay: Antibacterial activity against Pseudomonas aeruginosa E-2 assessed as growth inhibition at 128 to 0.002 mg/L incubated for 18 hrs at 37 degC by agar dilution method; assay type: functional; details: E-2, 18 h; summary of the method: as §1
Citrobacter freundii = assay: Antibacterial activity against Citrobacter freundii IFO1268 assessed as growth inhibition at 128 to 0.002 mg/L incubated for 18 hrs at 37 degC by agar dilution method; assay type: functional; details: IFO1268, 18 h; summary of the method: as §1
Proteus mirabilis = assay: Antibacterial activity against Proteus mirabilis IFO3849 assessed as growth inhibition at 128 to 0.002 mg/L incubated for 18 hrs at 37 degC by agar dilution method; assay type: functional; details: IFO3849, 18 h; summary of the method: as §1
[12] = Drug excretion in Sprague-Dawley rat urine at 5 mg/kg, iv after 24 hrs by HPLC; assay type: ADME, organism-based; details: read-out: Drug excretion; summary of the method: as §2
Klebsiella pneumoniae [13] = assay: Antibacterial activity against Klebsiella pneumoniae DT-S assessed as growth inhibition at 128 to 0.002 mg/L incubated for 18 hrs at 37 degC by agar dilution method; assay type: functional; summary of the method: as §1
[14] = system: Acinetobacter calcoaceticus; assay: Antibacterial activity against Acinetobacter calcoaceticus Ac-54 assessed as growth inhibition at 128 to 0.002 mg/L incubated for 18 hrs at 37 degC by agar dilution method; assay type: functional; details: Ac-54, 18 h; summary of the method: as §1
[15] = Drug excretion in Sprague-Dawley rat bile assessed as unmetabolized form at 5 mg/kg, iv after 24 hrs by HPLC; assay type: ADME, organism-based; details: read-out: Drug excretion; summary of the method: as §2
[16] = Solubility of the compound in JP2 solution at pH 6.8 after 24 hrs at 25 degC by HPLC; assay type: physicochemical
Summary of the method: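 Excess solid shaken in JP2 (50 mM potassium dihydrogenphosphate, pH 6.8) at 25°C for 24 h to equilibrium, filtered 0.45 µm; filtrate concentration by reversed-phase UPLC, UV 290 nm; mean ± S.D., n=3.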

Enterobacter cloacae = assay: Antibacterial activity against Enterobacter cloacae IFO13535 assessed as growth inhibition at 128 to 0.002 mg/L incubated for 18 hrs at 37 degC by agar dilution method; assay type: functional; details: IFO13535, 18 h; summary of the method: as §1
[17] = Passive permeability of the compound after 5 hrs at 25 degC by PAMPA assay; assay type: physicochemical; details: read-out: Peff
Summary of the method: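 PAMPA: 10 µM compound in PBS with 5% MeOH in donor, PBS acceptor; 25°C, 5 h; both sides quantified by HPLC; Peff derived from donor/acceptor concentrations, volumes, 0.3 cm² filter area and 18,000 s; mean ± S.D., n=3.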

Providencia rettgeri = assay: Antibacterial activity against Providencia rettgeri W1008 assessed as growth inhibition at 128 to 0.002 mg/L incubated for 18 hrs at 37 degC by agar dilution method; assay type: functional; details: W1008, 18 h; summary of the method: as §1
Serratia marcescens [18] = assay: Antibacterial activity against Serratia marcescens T-55 assessed as growth inhibition at 128 to 0.002 mg/L incubated for 18 hrs at 37 degC by agar dilution method; assay type: functional; details: T-55, 18 h; summary of the method: as §1
[19] = Oral drug absorption in Sprague-Dawley rat at 10 mg/kg, po after 24 hrs by HPLC; assay type: ADME, organism-based; details: in vivo
Summary of the method: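 Absorption rate computed as total urinary plus biliary excretion (% of dose, summed means) after oral dosing divided by total after iv dosing; excretion measured in fasted male Sprague-Dawley rats by HPLC over 24 h, bile glucuronides alkaline-hydrolysed.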

[20] = Drug excretion in Sprague-Dawley rat urine at 10 mg/kg, po after 24 hrs by HPLC; assay type: ADME, organism-based; details: read-out: Drug excretion; summary of the method: as §2

SMILES | MIC (Escherichia coli [1]) [µg/mL] | MIC (Escherichia coli [2]) [µg/mL] | MIC (Escherichia coli [3]) [µg/mL] | MIC (Serratia marcescens [4]) [µg/mL] | MIC (Proteus vulgaris) [µg/mL] | MIC (Pseudomonas aeruginosa [5]) [µg/mL] | MIC (Klebsiella pneumoniae [6]) [µg/mL] | dose excreted at 24 h [7] [%] | MIC (Salmonella typhimurium) [µg/mL] | IC50 (DNA gyrase) [nM] | MIC (Morganella morganii) [µg/mL] | MIC (Pseudomonas aeruginosa [8]) [µg/mL] | dose excreted at 24 h [9] [%] | dose excreted at 24 h [10] [%] | MIC (Pseudomonas aeruginosa [11]) [µg/mL] | MIC (Citrobacter freundii) [µg/mL] | MIC (Proteus mirabilis) [µg/mL] | dose excreted at 24 h [12] [%] | MIC (Klebsiella pneumoniae [13]) [µg/mL] | MIC [14] [µg/mL] | further results
Cc1c(N2CC(N)C2)c(F)cc2c(=O)c(C(=O)O)cn(-c3nc(N)c(F)cc3F)c12 | 0.004 (≈ 0.00954 µM) | 0.004 (≈ 0.00954 µM) | 0.004 (≈ 0.00954 µM) | 0.061 (≈ 0.145 µM) | 0.061 (≈ 0.145 µM) | 0.061 (≈ 0.145 µM) | 0.061 (≈ 0.145 µM) | 8.2 | 0.061 (≈ 0.145 µM) | 286 | 0.061 (≈ 0.145 µM) | 0.061 (≈ 0.145 µM) | 4.2 | 85 | 0.061 (≈ 0.145 µM) | 0.061 (≈ 0.145 µM) | 0.061 (≈ 0.145 µM) | 44 | 0.061 (≈ 0.145 µM) | 0.061 (≈ 0.145 µM) | dose excreted at 24 h [15]: 41%; solubility at 24 h [16]: 27 µg/mL (≈ 64.4 µM); MIC (Enterobacter cloacae): 0.061 µg/mL (≈ 0.145 µM); Papp at 5 h [17]: 0.12 ×10⁻⁶ cm/s; MIC (Providencia rettgeri): 0.061 µg/mL (≈ 0.145 µM); MIC (Serratia marcescens [18]): 0.061 µg/mL (≈ 0.145 µM); Fa at 24 h [19]: 9.6%; dose excreted at 24 h [20]: 4%
CNC1CN(c2c(F)cc3c(=O)c(C(=O)O)cn(-c4nc(N)c(F)cc4F)c3c2C)C1 | 0.006 (≈ 0.0138 µM) | 0.006 (≈ 0.0138 µM) | 0.006 (≈ 0.0138 µM) | 0.077 (≈ 0.178 µM) | 0.077 (≈ 0.178 µM) | 0.077 (≈ 0.178 µM) | 0.077 (≈ 0.178 µM) | 28 | 0.077 (≈ 0.178 µM) | 554 | 0.077 (≈ 0.178 µM) | 0.077 (≈ 0.178 µM) | 16 | 90 | 0.077 (≈ 0.178 µM) | 0.077 (≈ 0.178 µM) | 0.077 (≈ 0.178 µM) | 49 | 0.077 (≈ 0.178 µM) | 0.077 (≈ 0.178 µM) | dose excreted at 24 h [15]: 41%; solubility at 24 h [16]: 3.1 µg/mL (≈ 7.15 µM); MIC (Enterobacter cloacae): 0.077 µg/mL (≈ 0.178 µM); Papp at 5 h [17]: 0.19 ×10⁻⁶ cm/s; MIC (Providencia rettgeri): 0.077 µg/mL (≈ 0.178 µM); MIC (Serratia marcescens [18]): 0.077 µg/mL (≈ 0.178 µM); Fa at 24 h [19]: 31%; dose excreted at 24 h [20]: 13%
CCNC1CN(c2c(F)cc3c(=O)c(C(=O)O)cn(-c4nc(N)c(F)cc4F)c3c2C)C1 | 0.006 (≈ 0.0134 µM) | 0.006 (≈ 0.0134 µM) | 0.006 (≈ 0.0134 µM) | 0.12 (≈ 0.268 µM) | 0.12 (≈ 0.268 µM) | 0.12 (≈ 0.268 µM) | 0.12 (≈ 0.268 µM) | 69 | 0.12 (≈ 0.268 µM) | 174 | 0.12 (≈ 0.268 µM) | 0.12 (≈ 0.268 µM) | 49 | 91 | 0.12 (≈ 0.268 µM) | 0.12 (≈ 0.268 µM) | 0.12 (≈ 0.268 µM) | 41 | 0.12 (≈ 0.268 µM) | 0.12 (≈ 0.268 µM) | dose excreted at 24 h [15]: 51%; solubility at 24 h [16]: 45 µg/mL (≈ 101 µM); MIC (Enterobacter cloacae): 0.12 µg/mL (≈ 0.268 µM); Papp at 5 h [17]: 0.29 ×10⁻⁶ cm/s; MIC (Providencia rettgeri): 0.12 µg/mL (≈ 0.268 µM); MIC (Serratia marcescens [18]): 0.12 µg/mL (≈ 0.268 µM); Fa at 24 h [19]: 76%; dose excreted at 24 h [20]: 20%

— ChEMBL document CHEMBL3632612, “Discovery of WQ-3810: Design, synthesis, and evaluation of 7-(3-alkylaminoazetidin-1-yl)fluoro-quinolones as orally active antibacterial agents” (Eur J Med Chem, 2015)
